The source made the active and inactive calls. Rule as the data show it, unless noted: active = inhibition above about 30%; inactive = the rest.

Test [1] is described as follows: reducers of endogenous Her2 protein level, primary screen, SKBR3 breast tumor cells, AlphaScreen, ATP viability (AID 461;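 active = Her2 level under about 52% in both replicate screens, with viability over 70% of control, limit read from the data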;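 as to Her2 level: lower value means less Her2 protein in the cells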;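 as to viability: percent of carrier control wells set as 100% viability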). The conditions noted are these: 18-24 h, measured here: SKBR3 viability, ATP luminescence, at 10 µM. On the technique in general: Bead proximity is the source of the signal in Alpha formats.
Test [2] concerns the target Receptor tyrosine-protein kinase erbB-2 (Homo sapiens) (UniProt P04626). The test is described as above. To be noted: 18-24 h, at 10 µM, stronger effect = lower value.
The nature of test [3]: SK-BR-3 cell growth inhibitors, pilot screen, 24 h, human (AID 572;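 active = viability at or below 10% of carrier control in both of two separate runs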;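 also: compound exposure lasted between 18 and 24 h rather than exactly 24 h; 100% = carrier-treated control wells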). The conditions noted are these: SK-BR-3 viability, CellTiter-Glo luminescence, at 10 µM, stronger effect = lower value.
Test [4] can be described thus: HUVEC growth inhibition – cell-based, human, primary screen (AID 575;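 active = viability at or below 30% in both replicate assays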;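 also: 100% = median of untreated cell wells with 0.1% DMSO on each plate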). The conditions noted are these: HUVEC proliferation, CellTiter-Glo luminescence, 72 h; at 10 µM; stronger effect = lower value. In short, it runs like this: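 material = primary HUVEC, no more than 12 passages | input = 1250 cells per well | controls = vehicle and MePR control wells | measured by = CTG luminescence | times = 72 h compound incubation | format = collagen-coated 384-well format | read-out = % viability vs DMSO wells | doses = single 10 µM dose, 0.1% DMSO, from 5x medium stock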

Test [5] in a line: growth inhibitors of H69AR lung tumor, primary screen, human, duplicate replicates (AID 580;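 active = viability at or under a set limit in both replicates, limit being median viability minus 3 SD, cut at about 48% in these data, passing the limit was not always enough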;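 also: 100% = mean luminescence of untreated wells and 0% = no signal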). To be noted: H69AR lung tumor cells viability, ATP luminescence, 72 h; at 10 µM; stronger effect = lower value.
Test [6] can be described thus: reversal of MRP1-mediated doxorubicin resistance, pilot screen, H69AR cells, doxorubicin co-treatment (AID 601;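 active = viability loss from added drug above about 55%, and viability with drug at most 40%, in both replicates, limit read from the data, passing the limit was not always enough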). The conditions noted are these: CellTiter-Glo, 72 h, at 10 µM; for differential viability (reversal): stronger effect = higher value.
A short description of test [7]: 384-well plate pilot, post-Golgi transport modulator project, inhibition of yeast transport mutant growth (AID 636; in the data active = inhibition above about 31%). To be noted: absorbance 615 nm, about 18 h, stronger effect = higher value.
A short description of test [8]: growth suppression of yeast trafficking mutant, preliminary HTS, modulators of trafficking downstream of Golgi apparatus project, 1536-format plate, OD 615 nm (AID 637). To be noted: yeast transport mutant growth, absorbance 615 nm, 18 h; stronger effect = higher value.
Setting [9] is: H69AR cells + 2 uM doxorubicin, measured here: viability with 2 uM doxorubicin, stronger effect = lower value.
Where [10] appears, read: H69AR cells, compound alone cytotoxicity.

Sequence of Receptor tyrosine-protein kinase erbB-2 (Homo sapiens) (P04626 whole entry, looked up): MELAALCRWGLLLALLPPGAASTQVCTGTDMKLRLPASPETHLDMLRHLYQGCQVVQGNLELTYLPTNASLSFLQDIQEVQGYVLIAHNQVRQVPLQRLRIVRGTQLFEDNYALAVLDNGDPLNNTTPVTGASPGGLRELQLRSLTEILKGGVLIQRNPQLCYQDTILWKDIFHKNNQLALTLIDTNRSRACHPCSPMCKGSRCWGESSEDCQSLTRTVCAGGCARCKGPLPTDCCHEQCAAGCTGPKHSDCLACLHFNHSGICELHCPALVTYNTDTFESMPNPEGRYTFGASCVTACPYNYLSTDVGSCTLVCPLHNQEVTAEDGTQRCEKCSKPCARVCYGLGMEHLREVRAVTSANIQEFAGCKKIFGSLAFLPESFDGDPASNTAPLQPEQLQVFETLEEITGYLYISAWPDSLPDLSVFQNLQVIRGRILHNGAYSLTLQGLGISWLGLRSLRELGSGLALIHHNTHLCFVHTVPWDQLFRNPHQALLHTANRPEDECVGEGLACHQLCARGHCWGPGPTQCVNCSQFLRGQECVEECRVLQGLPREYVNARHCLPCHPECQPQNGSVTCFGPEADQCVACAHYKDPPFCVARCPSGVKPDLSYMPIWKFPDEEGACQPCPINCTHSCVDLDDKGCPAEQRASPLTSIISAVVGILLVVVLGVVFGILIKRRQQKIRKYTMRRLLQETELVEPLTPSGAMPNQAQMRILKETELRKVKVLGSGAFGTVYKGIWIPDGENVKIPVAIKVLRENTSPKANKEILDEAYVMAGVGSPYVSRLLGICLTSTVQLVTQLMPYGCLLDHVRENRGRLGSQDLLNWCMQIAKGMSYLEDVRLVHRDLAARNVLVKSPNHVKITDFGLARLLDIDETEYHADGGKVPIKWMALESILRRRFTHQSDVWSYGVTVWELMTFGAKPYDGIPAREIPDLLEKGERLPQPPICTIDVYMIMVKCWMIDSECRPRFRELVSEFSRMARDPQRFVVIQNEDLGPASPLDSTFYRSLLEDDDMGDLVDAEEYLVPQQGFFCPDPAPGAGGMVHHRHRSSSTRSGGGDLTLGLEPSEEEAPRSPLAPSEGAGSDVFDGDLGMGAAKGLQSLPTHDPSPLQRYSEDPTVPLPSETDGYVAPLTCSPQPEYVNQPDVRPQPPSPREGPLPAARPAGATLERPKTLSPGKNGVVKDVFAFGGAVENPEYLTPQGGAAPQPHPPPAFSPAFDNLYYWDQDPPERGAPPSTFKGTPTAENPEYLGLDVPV

A word on the viability: it is a read-out of living cells in per cent, often relative to untreated cells. A word on the inhibition: it is the change of the read-out against control, counted positive when it falls. As for `CCc1ccccc1NC(=O)C(C#N)Cc1cccnc1` (stereo not given), the viability in test [1] was 90%; in test [3], 90% (inactive); in test [4], 97.4% (inactive); in test [5], 94.6% (inactive); in test [6] (setting [9]), 96.3%; in test [6] (setting [10]), 94.6%. Further, the Her2 level in test [2] was 88.5% (inactive). The differential viability (reversal) in test [6] (H69AR cells + 2 uM doxorubicin) was -1.77% (inactive). In addition, the inhibition in test [7] was -2.57% (inactive); in test [8], -0.49% (inactive).

In the case of `COc1ccc(NC(=O)Nc2cc(C)ccc2OC)cc1`, the viability was 101% in test [1]; 101% (inactive) in test [3]; 96.1% (inactive) in test [4]; 93.6% (inactive) in test [5]; 97.7% in test [6] (setting [9]); 93.6% in test [6] (setting [10]). The Her2 level in test [2] is 109% (inactive). For the same compound, the differential viability (reversal) in test [6] (H69AR cells + 2 uM doxorubicin) is -4.12% (inactive). Moreover, the inhibition in test [7] is 1.18% (inactive); in test [8], -3.11% (inactive).

`Nn1c(SCc2csc(-c3ccccc3)n2)nnc1-c1cccs1`: the viability in test [1] was 83%; in test [3], 83% (inactive); in test [4], 85.2% (inactive); in test [5] it was 97.3% (inactive); in test [6] (setting [9]), 91.2%; in test [6] (setting [10]), 97.3%. Besides, the Her2 level in test [2] is 82.5% (inactive). For the same compound, the differential viability (reversal) in test [6] (H69AR cells + 2 uM doxorubicin) was 6.11% (inactive). The inhibition is -9.05% (inactive) in test [7] and 5.25% (inactive) in test [8].

Regarding `O=C(NCN1CCCCC1)c1cnccn1`, the viability is 95.5% in test [1]; 95.5% (inactive) in test [3]; 103% (inactive) in test [4]; 89.9% (inactive) in test [5]; 106% in test [6] (setting [9]); 89.9% in test [6] (setting [10]). In addition, the Her2 level in test [2] is 86% (inactive). Moreover, in test [6] (H69AR cells + 2 uM doxorubicin), the differential viability (reversal) is -16.5% (inactive). The inhibition in test [7] is -2.47% (inactive); in test [8] it was -1.15% (inactive).

`COc1ccc2nc(NC(=O)C3CCCN(S(=O)(=O)c4cccc5nsnc45)C3)sc2c1` (stereo not given): the viability in test [1] is 96.5%; in test [3], 96.5% (inactive); in test [4], 75% (inactive); in test [5] it was 83.1% (inactive); in test [6] (setting [9]) it was 93.2%; in test [6] (setting [10]), 83.1%. In test [2], the Her2 level was 97.5% (inactive). In addition, in test [6] (H69AR cells + 2 uM doxorubicin), the differential viability (reversal) was -10.1% (inactive). The figures for the inhibition in test [7] and in test [8] were 4.53% (inactive) and -2.7% (inactive), respectively.

As for `COc1cc(-c2noc(-c3cccc(Cl)c3)n2)cc(OC)c1OC`, the viability in test [1] is 92.5%; in test [3] it was 92.5% (inactive); in test [4] it was 68% (inactive); in test [5], 80.5% (inactive); in test [6] (setting [9]), 90.6%; in test [6] (setting [10]), 80.5%. Moreover, the Her2 level in test [2] is 86% (inactive). In test [6] (H69AR cells + 2 uM doxorubicin), the differential viability (reversal) is -10.1% (inactive). Moreover, the inhibition in test [7] was -5.73% (inactive); in test [8] it was 0.97% (inactive).

In the case of `Cc1nc(NC(=O)C2CC3CCCC(C2)C3=O)sc1C` (stereo not given), the viability is 99.5% in test [1]; 99.5% (inactive) in test [3]; 95% (inactive) in test [4]; 82.8% (inactive) in test [5]; 85.7% in test [6] (setting [9]); 82.8% in test [6] (setting [10]). Further, the Her2 level in test [2] is 99.5% (inactive). For the same compound, in test [6] (H69AR cells + 2 uM doxorubicin), the differential viability (reversal) is -2.88% (inactive). The inhibition in test [7] was 0.39% (inactive); in test [8], -6.39% (inactive).

`Cc1ccc(NC(=O)CS(=O)CC(=O)NCC2CCCO2)cc1` (stereo not given): the viability in test [1] was 96.5%; in test [3] it was 96.5% (inactive); in test [4], 103% (inactive); in test [5], 96.8% (inactive); in test [6] (setting [9]), 89%; in test [6] (setting [10]), 96.8%. Besides, the Her2 level in test [2] was 120% (inactive). In test [6] (H69AR cells + 2 uM doxorubicin), the differential viability (reversal) was 7.8% (inactive). Further, the inhibition in test [7] is -1.62% (inactive); in test [8], 25% (inactive).

On to `CCN(CC)C(=O)CN(c1cc(Cl)ccc1OC)S(C)(=O)=O`, for which the viability is 95.5% in test [1]; 95.5% (inactive) in test [3]; 95.2% (inactive) in test [4]; 102% (inactive) in test [5]; 93.3% in test [6] (setting [9]); 102% in test [6] (setting [10]). The Her2 level in test [2] is 89.5% (inactive). In addition, the differential viability (reversal) in test [6] (H69AR cells + 2 uM doxorubicin) is 9.04% (inactive). The inhibition in test [7] was -1.18% (inactive); in test [8] it was -3.71% (inactive).

On to `Cc1ccc(NC(=O)CSc2nnc(CNC(=O)c3c(F)cccc3Cl)o2)cc1`, for which the viability in test [1] was 80%; in test [3], 80% (inactive); in test [4], 98% (inactive); in test [5] it was 95.7% (inactive); in test [6] (setting [9]), 96.5%; in test [6] (setting [10]) it was 95.7%. In test [2], the Her2 level is 98% (inactive). Moreover, in test [6] (H69AR cells + 2 uM doxorubicin), the differential viability (reversal) was -0.775% (inactive). In addition, the inhibition was -0.51% (inactive) in test [7] and -6.83% (inactive) in test [8].

`O=C(C1CCC1)N1CCc2cc(S(=O)(=O)Nc3ccc4c(c3)OCO4)ccc21`: the viability is 85.5% in test [1]; 85.5% (inactive) in test [3]; 70.1% (inactive) in test [4]; 91.6% (inactive) in test [5]; 73.8% in test [6] (setting [9]); 91.6% in test [6] (setting [10]). For the same compound, in test [2], the Her2 level is 76% (inactive). The differential viability (reversal) in test [6] (H69AR cells + 2 uM doxorubicin) is 17.8% (inactive). Moreover, the inhibition in test [7] was -6.27% (inactive); in test [8] it was -5.08% (inactive).

Turning to `CC(=O)c1cccc(NC(=O)c2ccc(NS(C)(=O)=O)cc2)c1`, the viability was 118% in test [1]; 118% (inactive) in test [3]; 97.7% (inactive) in test [4]; 83.6% (inactive) in test [5]; 85% in test [6] (setting [9]); 83.6% in test [6] (setting [10]). Moreover, the Her2 level in test [2] is 80.5% (inactive). The differential viability (reversal) in test [6] (H69AR cells + 2 uM doxorubicin) is -1.39% (inactive). For the same compound, the results for the inhibition in test [7] and in test [8] were -3.95% (inactive) and 1.75% (inactive), respectively.

For the compound `COc1ccccc1OCCCCNCCO`, the viability in test [1] is 95.5%; in test [3] it was 95.5% (inactive); in test [4], 92% (inactive); in test [5] it was 101% (inactive); in test [6] (setting [9]), 88.7%; in test [6] (setting [10]), 101%. Moreover, the Her2 level in test [2] is 116% (inactive). The differential viability (reversal) in test [6] (H69AR cells + 2 uM doxorubicin) is 12.6% (inactive). Besides, the inhibition was -1.56% (inactive) in test [7] and -7.83% (inactive) in test [8].

For the compound `CN(C)C(=O)CN(c1ccc(F)c(Cl)c1)S(C)(=O)=O`, the viability in test [1] is 101%; in test [3], 101% (inactive); in test [4], 92.7% (inactive); in test [5], 90.8% (inactive); in test [6] (setting [9]) it was 101%; in test [6] (setting [10]) it was 90.8%. For the same compound, the Her2 level in test [2] was 111% (inactive). In addition, the differential viability (reversal) in test [6] (H69AR cells + 2 uM doxorubicin) is -10.3% (inactive). The inhibition in test [7] is -2.11% (inactive); in test [8], -7.05% (inactive).

Turning to `CN1C(=O)CSc2ccc(NC(=O)N3CCN(c4ccccn4)CC3)cc21`, the viability in test [1] is 102%; in test [3], 102% (inactive); in test [4], 58.2% (inactive); in test [5], 91.3% (inactive); in test [6] (setting [9]), 79.1%; in test [6] (setting [10]), 91.3%. Moreover, the Her2 level in test [2] was 88.5% (inactive). In addition, the differential viability (reversal) in test [6] (H69AR cells + 2 uM doxorubicin) is 12.2% (inactive). The inhibition in test [7] was -0.4% (inactive); in test [8], 3.61% (inactive).

With `C[C@@H]1C[C@H](O)c2cc(Cl)ccc2N1`, the viability in test [1] was 104%; in test [3], 104% (inactive); in test [4], 86.1% (inactive); in test [5] it was 87.1% (inactive); in test [6] (setting [9]) it was 79.4%; in test [6] (setting [10]), 87.1%. In addition, the Her2 level in test [2] was 88.5% (inactive). In addition, the differential viability (reversal) in test [6] (H69AR cells + 2 uM doxorubicin) is 7.69% (inactive). Moreover, the values for the inhibition in test [7] and in test [8] were -5.84% (inactive) and -3.33% (inactive), respectively.

(Values after PubChem BioAssay.)
